Assay results of several laboratories.
Lines come from different studies, so protocols differ.
CNR2: Cannabinoid receptor 2 (CNR2, Homo sapiens, UniProt P34972)
LIMK2: LIM domain kinase 2 (LIMK2, Homo sapiens, UniProt P53671)

| Compound | target | assay | conditions | endpoint | value |
| --- | --- | --- | --- | --- | --- |
| CCOC(=O)C(CC)(CCCSCCOCCOCCOCCNC(=O)OC(C)(C)C)NC(=O)c1ccc(C2CC2)c(Cc2ccc(F)cc2)n1 (stereo not shown) | CNR2 | cAMP, agonist | – | Emax | 91% |
| O=C(O)C(F)(F)C(F)(F)C(F)(F)C(F)(F)C(F)(F)C(F)(F)C(F)(F)F | Solute carrier family 22 member 12 (SLC22A12, Homo sapiens, UniProt Q96S37) | transporter uptake, substrate | – | Km | 820 µM |
| CCOC(=O)[C@](CC)(CCC[S+]([O-])CCOCCOCCNC(=O)OC(C)(C)C)NC(=O)c1ccc(C2CC2)c(Cc2ccc(F)cc2)n1 (stereo partly shown) | CNR2 | cAMP, agonist | – | Emax | 93% |
| Cn1cc(-c2cc(F)cc(N3CCn4c(cc5c4CCCC5)C3=O)c2CO)cc(Nc2ccc(N3CCN(C4COC4)CC3)cn2)c1=O | LIMK2 | enzyme activity, inhibitor | 0.1 µM | inhibition | -3% |
| Cc1nn(C)cc1-c1nc2c(N3CCN(Cc4ccc(Cl)cc4)CC3)c(Cl)cnc2[nH]1 | Serine/threonine-protein kinase 35 (STK35, Homo sapiens, UniProt Q8TDR2) | binding, competition with immobilised ligand | 1 µM | remaining binding | 75% |
| C#Cc1n[nH]c2c(-c3cn([C@@H](C)c4ccccn4)c(=O)[nH]c3=O)cc(F)cc12 | Serine/threonine-protein kinase haspin (HASPIN, Homo sapiens, UniProt Q8TF76) | enzyme activity, inhibitor | 0.1 µM | inhibition | 4.5% |
| Nc1ncc(-c2nc(N3CCOCC3)nc(N3CCOCC3)n2)c(C(F)F)n1 | Membrane-associated tyrosine- and threonine-specific cdc2-inhibitory kinase (PKMYT1, Homo sapiens, UniProt Q99640) | binding, competition with immobilised ligand | 10 µM | remaining binding | 98% |
| CCN(CC)CCCC[C@H](NC(=O)[C@H](CC(C)C)NC(=O)[C@H](C)NC(=O)[C@H](Cc1ccccc1)NC(=O)c1ccc(C(C)(C)C)cc1)C(=O)N[C@@H](CO)C(=O)OC | Bromodomain-containing protein 9 (BRD9, Homo sapiens, UniProt Q9H8M2) | thermal stability, DSF | 25 µM | ΔTm | 0.23 °C |
| COc1ncccc1-c1cnn2ccc(N3CCN(C(=O)OC(C)C)CC3)nc12 | Epithelial discoidin domain-containing receptor 1 (DDR1, Homo sapiens, UniProt Q08345) | binding, competition with immobilised ligand | 1 µM | remaining binding | 100% |
| Cn1cc(-c2cccc(N3CCc4c(sc5c4CC(C)(C)C5)C3=O)c2CO)cc(Nc2ccncn2)c1=O | LIMK2 | enzyme activity, inhibitor | 1 µM | inhibition | 6% |
| Nc1ccc2cccc(O)c2n1 | Methionyl-tRNA synthetase, putative (Trypanosoma brucei brucei, UniProt Q38C91) | thermal stability, DSF | 800 µM | ΔTm | 1.8 °C |
| COc1ccc(S(=O)(=O)N(CC(=O)NO)CC(C)C)cc1 | 72 kDa type IV collagenase (MMP2, Homo sapiens, UniProt P08253) | enzyme activity, inhibitor | 1 µM | inhibition | 100% |
| O=C(N1CCCCC1Cc1ccccc1)n1cc(-c2ccc(-c3ccccc3)cc2)nn1 (stereo not shown) | Diacylglycerol lipase-alpha (Mus musculus, UniProt Q6WQJ1) | enzyme activity, inhibitor | – | kinact | 0.00133 s⁻¹ |
